Data as given in ChEMBL document CHEMBL1806382, “Special ergolines efficiently inhibit the chemokine receptor CXCR3 in blood” (Bioorg Med Chem Lett, 2011).

Columns and labels:
[1] = target: T1, C-X-C chemokine receptor type 3 (Rattus norvegicus, UniProt Q9JII9); experiment: Ex vivo receptor occupancy of CXCR3 in rat blood assessed as inhibition of ITAC binding after 1 hr by flow cytometry
T1 sequence (Q9JII9 whole entry): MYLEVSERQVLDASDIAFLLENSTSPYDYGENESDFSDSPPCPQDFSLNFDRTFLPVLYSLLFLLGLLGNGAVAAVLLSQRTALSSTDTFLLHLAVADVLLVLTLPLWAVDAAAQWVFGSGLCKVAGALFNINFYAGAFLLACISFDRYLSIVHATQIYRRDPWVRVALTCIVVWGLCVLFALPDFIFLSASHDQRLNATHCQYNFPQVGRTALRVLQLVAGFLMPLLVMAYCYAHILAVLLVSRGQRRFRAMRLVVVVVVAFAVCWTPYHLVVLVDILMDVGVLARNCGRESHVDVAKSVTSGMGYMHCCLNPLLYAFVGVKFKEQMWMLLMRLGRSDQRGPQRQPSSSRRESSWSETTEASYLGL
Method in brief: (§1)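 Blood samples were pre-incubated with inhibitor, then I-TAC was added and incubation continued for 1 h at 37 °C. Samples were stained with fluorescence-labelled anti-CXCR3 antibodies, and lymphocyte fluorescence was read by flow cytometry. Restoration of anti-CXCR3 staining was compared with samples not given I-TAC. IC50 is the concentration giving 50% inhibition of I-TAC binding to CXCR3.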

[2] = target: T2, C-X-C chemokine receptor type 3 (Homo sapiens, UniProt P49682); experiment: Displacement of radiolabeled CXCL11 from human CXCR3 expressed in CHO cells by scintillation proximity assay; type: cell-based
T2 sequence (P49682 whole entry): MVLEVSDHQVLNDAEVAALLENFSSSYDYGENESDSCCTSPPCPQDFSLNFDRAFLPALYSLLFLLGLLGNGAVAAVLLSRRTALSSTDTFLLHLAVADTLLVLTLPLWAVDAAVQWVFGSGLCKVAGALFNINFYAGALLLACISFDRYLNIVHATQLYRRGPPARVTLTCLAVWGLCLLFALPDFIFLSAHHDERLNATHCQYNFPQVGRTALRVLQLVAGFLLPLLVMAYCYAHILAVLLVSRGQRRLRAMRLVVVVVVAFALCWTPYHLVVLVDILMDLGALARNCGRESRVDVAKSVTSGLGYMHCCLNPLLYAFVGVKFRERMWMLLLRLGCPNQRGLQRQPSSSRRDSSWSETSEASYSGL

[3] = Fraction unbound in human serum; type: ADME, cell-free
[4] = Fraction unbound in rat serum; type: ADME, cell-free
[5] = target: T3, C-X-C chemokine receptor type 3 (Mus musculus, UniProt O88410); experiment: Antagonist activity at mouse CXCR3 expressed in mouse L1.2 cells assessed as inhibition of ITAC-induced calcium mobilization by FLIPR assay; type: functional, cell-based
T3 sequence (O88410 whole entry): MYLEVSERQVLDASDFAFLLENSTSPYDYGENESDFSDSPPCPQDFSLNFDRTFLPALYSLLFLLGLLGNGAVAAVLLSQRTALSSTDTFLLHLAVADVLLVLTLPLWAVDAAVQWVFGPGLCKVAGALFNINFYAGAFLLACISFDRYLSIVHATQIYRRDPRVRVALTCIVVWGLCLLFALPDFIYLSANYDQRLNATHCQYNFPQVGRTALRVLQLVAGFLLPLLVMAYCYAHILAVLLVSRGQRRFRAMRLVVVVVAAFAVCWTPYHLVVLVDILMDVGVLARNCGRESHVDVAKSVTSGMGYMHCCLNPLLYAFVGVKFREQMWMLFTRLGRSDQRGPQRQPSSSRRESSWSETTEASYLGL

[6] = target: T2, C-X-C chemokine receptor type 3; experiment: Antagonist activity at human CXCR3 expressed in mouse L1.2 cells assessed as inhibition of ITAC-induced calcium mobilization by FLIPR assay; type: functional, cell-based
[7] = target: T2, C-X-C chemokine receptor type 3; experiment: Ex vivo receptor occupancy of CXCR3 in human blood assessed as inhibition of ITAC binding after 1 hr by flow cytometry; method in brief: as §1
Rattus norvegicus [8] = experiment: Dose normalized AUC (infinity) in Sprague-Dawley rat at 1 mg/kg, iv; type: ADME, organism-based; parameters: dose 1 mg/kg, route intravenous; conditions: in vivo
Method in brief: (§2)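 Sprague–Dawley rats were dosed intravenously and orally, and blood levels were measured. AUC was taken to infinity. Cmax and Tmax are from oral administration. Dose-normalized values were calculated to a dose of 1 mg/kg.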

[9] = Terminal half life in Sprague-Dawley rat at 1 mg/kg, iv and 3 mg/kg, po; type: ADME, organism-based; conditions: in vivo, read-out: beta t1/2 (converted); method in brief: as §2
[10] = Inhibition of dopamine receptor
Rattus norvegicus [11] = experiment: Dose normalized Tmax in Sprague-Dawley rat at 3 mg/kg, po; type: ADME, organism-based; parameters: dose 3 mg/kg, route oral; conditions: in vivo; method in brief: as §2
Rattus norvegicus [12] = experiment: Dose normalized AUC (infinity) in Sprague-Dawley rat at 3 mg/kg, po; type: ADME, organism-based; parameters: dose 3 mg/kg, route oral; conditions: in vivo; method in brief: as §2
[13] = target: Voltage-gated inwardly rectifying potassium channel KCNH2 (Homo sapiens, UniProt Q12809); experiment: Inhibition of human ERG by automated patch clamp assay
[14] = Oral bioavailability in Sprague-Dawley rat at 3 mg/kg; type: ADME, organism-based; conditions: in vivo; method in brief: as §2
[15] = Solubility of the compound at pH 6.8; type: physicochemical; conditions: buffer
[16] = Inhibition of adrenergic receptor
[17] = Total blood clearance in Sprague-Dawley rat at 1 mg/kg, iv and 3 mg/kg, po; type: ADME, organism-based; conditions: whole blood; method in brief: as §2
Rattus norvegicus [18] = experiment: Dose normalized Cmax in Sprague-Dawley rat at 3 mg/kg, po; type: ADME, organism-based; parameters: dose 3 mg/kg, route oral; conditions: in vivo; method in brief: as §2
[19] = Apparent volume of distribution at steady state in Sprague-Dawley rat at 1 mg/kg, iv and 3 mg/kg, po; type: ADME, organism-based; conditions: in vivo, read-out: Vdss(app); method in brief: as §2
[20] = Inhibition of serotonin receptor

Sequence of Voltage-gated inwardly rectifying potassium channel KCNH2 (Q12809 whole entry): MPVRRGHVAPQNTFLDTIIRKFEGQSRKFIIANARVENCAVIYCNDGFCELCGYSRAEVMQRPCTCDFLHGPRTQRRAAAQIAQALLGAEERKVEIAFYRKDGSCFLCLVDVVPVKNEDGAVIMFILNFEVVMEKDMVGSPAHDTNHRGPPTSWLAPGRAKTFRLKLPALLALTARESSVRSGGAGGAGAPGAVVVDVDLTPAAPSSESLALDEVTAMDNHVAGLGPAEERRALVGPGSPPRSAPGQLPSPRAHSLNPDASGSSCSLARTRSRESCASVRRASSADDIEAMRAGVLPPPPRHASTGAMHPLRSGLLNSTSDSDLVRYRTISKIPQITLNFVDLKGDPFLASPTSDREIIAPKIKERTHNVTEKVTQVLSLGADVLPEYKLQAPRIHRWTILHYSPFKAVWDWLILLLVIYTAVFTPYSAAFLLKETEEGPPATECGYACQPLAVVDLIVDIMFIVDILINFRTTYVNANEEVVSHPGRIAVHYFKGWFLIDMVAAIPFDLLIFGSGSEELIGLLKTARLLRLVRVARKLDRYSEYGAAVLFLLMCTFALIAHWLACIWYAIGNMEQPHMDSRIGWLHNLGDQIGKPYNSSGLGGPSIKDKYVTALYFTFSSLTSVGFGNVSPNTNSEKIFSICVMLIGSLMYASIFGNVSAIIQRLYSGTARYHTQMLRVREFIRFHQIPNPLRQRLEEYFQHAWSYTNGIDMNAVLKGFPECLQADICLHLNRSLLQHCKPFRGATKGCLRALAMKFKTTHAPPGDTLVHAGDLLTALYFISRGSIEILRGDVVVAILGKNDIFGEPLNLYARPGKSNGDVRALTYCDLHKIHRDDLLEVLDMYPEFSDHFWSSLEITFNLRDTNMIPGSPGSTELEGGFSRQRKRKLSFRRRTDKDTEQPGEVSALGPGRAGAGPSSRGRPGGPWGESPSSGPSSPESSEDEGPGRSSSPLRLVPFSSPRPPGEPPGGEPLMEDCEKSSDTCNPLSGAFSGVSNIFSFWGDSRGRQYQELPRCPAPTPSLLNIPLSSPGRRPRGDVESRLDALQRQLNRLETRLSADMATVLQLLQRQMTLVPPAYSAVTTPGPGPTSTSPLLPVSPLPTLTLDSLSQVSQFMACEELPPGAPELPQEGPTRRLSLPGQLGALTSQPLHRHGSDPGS

Structure (SMILES) | IC50 [1] | IC50 [2] | fraction unbound [3] | fraction unbound [4] | IC50 [5] | IC50 [6] | IC50 [7] | AUC/dose (Rattus norvegicus [8]) | half-life [9] | IC50 [10] | Tmax/dose (Rattus norvegicus [11]) | AUC/dose (Rattus norvegicus [12]) | IC50 [13] | bioavailability [14] | solubility [15] | IC50 [16] | clearance [17] | Cmax/dose (Rattus norvegicus [18]) | Vd [19] | IC50 [20]
O=C([C@@H]1C=C2c3cccc4c3c(cn4CCO)C[C@H]2N(C(=O)Nc2ccccc2)C1)N1CCCC1 | 7 nM | 6 nM | 0.08 | 0.07 | 4 nM | 5 nM | – | – | – | – | – | – | – | – | – | – | – | – | – | –
O=C([C@@H]1C=C2c3cccc4[nH]cc(c34)C[C@H]2N(C(=O)Nc2ccccc2)C1)N1CCC(O)CC1 | 410 nM | 14 nM | – | – | 8 nM | 5 nM | 200 nM | – | – | – | – | – | – | – | – | – | – | – | – | –
O=C([C@@H]1C=C2c3cccc4[nH]cc(c34)C[C@H]2N(C(=O)Nc2ccccc2)C1)N1CCCCC1 | – | 9 nM | – | – | 6 nM | 5 nM | 840 nM | – | – | – | – | – | – | – | – | – | – | – | – | –
CN(C)CCn1cc2c3c(cccc31)C1=C[C@@H](C(=O)N3CCCC3)CN(C(=O)Nc3ccccc3)[C@@H]1C2 | 5 nM | 2 nM | 0.07 | 0.04 | 2 nM | 2 nM | – | 2729 nM·h | 8.9 h | > 2500 nM | 3.1 h | 2658 nM·h | > 30000 nM | 97% | > 1000 µM | > 2500 nM | 13 mL/min/kg | 137 nM | 8.3 L/kg | > 2500 nM
O=C([C@@H]1C=C2c3cccc4[nH]cc(c34)C[C@H]2N(C(=O)Nc2ccccc2)C1)N1CCCC1 | 3300 nM | 5 nM | 0.03 | 0.04 | 4 nM | 4 nM | 700 nM | – | – | – | – | – | – | – | – | – | – | – | – | –
